Screening results as filed in PubChem BioAssay.
In the library only some 4.7% were active in any assay of this set; here they are far more common.
AHR activator = AHR activators, primary screen, cell-based, luminescence, luciferase reporter, human. Aryl hydrocarbon receptor (Homo sapiens), P35869. AHR-responsive luciferase reporter cells. activation, % at 5 µM. 320,000 tested, 2.5% active. AID 2796, 2010; in the data active = activation above about 47%;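 note: 0% = vehicle wells and 100% = reference agonist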
MC4R antag cAMP = MC4R antagonists of cAMP signaling, primary screen, cell-based, TR-FRET, antagonist arm of biased-ligand search. MC4R-expressing cells, MTII-stimulated cAMP, LANCE TR-FRET. inhibition, % at 6.5 µM. 360,000 tested, 0.48% active. Melanocortin receptor 4 (Homo sapiens), P32245;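 active = inhibition above its plate's cutoff, the mean of tested wells on that plate plus 3 SD, cut at about 29% in these data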;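 note: 0% = Melanotan II alone and 100% = Melanotan II plus saturating MCL0020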
Target sequence (P32245 whole entry, looked up): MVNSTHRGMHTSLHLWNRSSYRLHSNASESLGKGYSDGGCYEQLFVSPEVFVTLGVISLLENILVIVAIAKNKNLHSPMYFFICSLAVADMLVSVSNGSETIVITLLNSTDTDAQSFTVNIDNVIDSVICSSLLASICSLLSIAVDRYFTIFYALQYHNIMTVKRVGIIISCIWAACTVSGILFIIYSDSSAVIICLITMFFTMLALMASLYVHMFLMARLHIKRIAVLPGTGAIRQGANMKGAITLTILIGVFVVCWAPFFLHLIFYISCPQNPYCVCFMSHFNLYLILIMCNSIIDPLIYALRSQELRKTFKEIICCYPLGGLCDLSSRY
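Material: U2OS-MC4R stable cell line | Reagent: Melanotan II challenge after compound preincubation | Doses: One concentration, 6.5 µM nominal | Incubation: 30-min compound preincubation, 1-h Melanotan II challenge, 1-h detection, room temperature | Signal: TR-FRET cAMP assay | Replicates: One well per compound, no replicates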
MC4R barr agon = MC4R agonists recruiting beta-arrestin, primary screen, cell-based, luminescence, agonist arm of biased-ligand search; Melanocortin receptor 4 (Homo sapiens), P32245; U2OS MC4R beta-arrestin complementation; percent of melanotan II response, DMSO zero; activation, % at 8.9 µM; 360,000 tested, 0.98% active; AID 540308, 2011;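 active = activation above a per-plate cutoff, the mean activation of sample wells on that plate plus 3 SD, cut at about 8% in these data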
HTR2A ag = mouse Htr2a agonists via beta-arrestin recruitment, primary screen, cell-based, luminescence; activation, % at 7.6 µM; CHO-K1 mHTR2A beta-arrestin complementation; percent of 30 µM serotonin response; 5-hydroxytryptamine receptor 2A (Mus musculus), P35363; 360,000 tested, 0.66% active;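 active = activation above a run cutoff, the mean activation of all tested compounds plus 3 SD, cut at about 14% in these data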;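 note: 0% = plate median of compound wells and 100% = 30 µM serotonin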
FXN GAA850 act = FXN promoter activators, primary screen, cell-based, luciferase luminescence, HEK293 lucGAA850; HEK293 lucGAA850 FXN promoter luciferase reporter, 24 h; percent of 10 µM SAHA response; activation, % at 6 µM; 360,000 tested, 0.56% active; AID 540364, 2011;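 active = activation above the average of all compounds screened plus 3 SD, cutoff fixed separately per campaign, cut at about 7.5% in these data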;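 note: 0% = DMSO wells and 100% = 10 µM SAHA wells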
* = called active by the depositor; . = no result shown.

SMILES	AHR activator	MC4R antag cAMP	MC4R barr agon	HTR2A ag	FXN GAA850 act
CC12CCC(=O)C=C1CCC1C2C(O)CC2(C)C1CCC2(O)C(=O)COC(=O)COCC(=O)O (stereo not given)	.	-1	-1	14	7
CCN(CC)c1ccc(-c2sc(Nc3ccccc3)n[n+]2-c2ccc(F)cc2)cc1	63*	-1	4	-6	-2
O=[N+]([O-])c1ccccc1/C=N/Nc1nc(N2CCCC2)nc(N2CCCC2)n1	51*	-2	0	0	0
CCCS(=O)(=O)N1CCCC(C(=O)NCCCN2CCN(c3ccccc3F)CC2)C1 (stereo not given)	2	3	1	-2	-2
COc1cccc(CNC(=O)CSc2nc3ccc(C)cc3[nH]2)c1	53*	-4	-1	-1	5
C=C1C(O)[C@@H]2O[C@]3(CC[C@H](/C=C/C(C)[C@@H]4CC(C)=CC5(O[C@H](C[C@@](C)(O)CO)CCC5O)O4)O3)CC[C@H]2O[C@@H]1C(O)CC(C)[C@H]1OC2(CCCCO2)CCC1C (stereo not given in full)	-3	.	.	.	.
COc1ccc(OCC(=O)N/N=C(\C)c2ccc(-n3ccnc3)cc2)cc1	55*	11	0	-1	-1
CCOc1ccccc1NC(=O)/C=C/c1ccccc1[N+](=O)[O-]	63*	1	-2	-1	2
CCC(=O)Nc1c(C)nn(-c2ccc(C)c(C)c2)c1C	19	-5	-1	1	-1
Cc1ccc(N2C(=O)C3CC(c4ccccc4)=C4C5C=CC(C6C(=O)N(c7ccc(C)cc7)C(=O)C56)C4C3C2=O)cc1 (stereo not given)	1	13	8.6*	-3	1
COc1ccc(/C=C/C(=O)OCC(=O)c2ccc3c(c2)NC(=O)CO3)cc1	-1	9	13*	-2	1
CC(C)[C@@H]1Cc2[nH]n(C)c(=O)c2[C@H](c2ccc(F)cc2)O1	.	.	.	4	.
CC(C)(C)c1ccc(C(=O)NCCC(=O)N2CCN(c3ncccn3)CC2)cc1	5	13	3	17*	0
COc1ccccc1OCCCn1c(=O)oc2ccc(C)cc21	60*	6	3	-2	3
COc1ccc(CNC(=O)COC(=O)/C=C/c2cccc(Cl)c2)cc1	-3	12	8.3*	3	0
COc1cc(/C=C(/C(=O)c2cccs2)c2nc3ccccc3[nH]2)cc(OC)c1O	114*	2	-3	-3	-2
Cc1nn(-c2cccc(Cl)c2)c(Cl)c1/C=N/NC(=O)c1cccnc1	78*	2	0	5	1
NS(=O)(=O)c1ccc(Nc2nc(-c3ccc(O)cc3O)cs2)cc1	7	-11	-2	4	-1
CN1CCN(c2ccc(NC(=O)c3ccc(-c4ccc(Br)cc4)o3)cc2)CC1	-1	0	11*	-1	0
O=S(=O)(NNc1ncc(C(F)(F)F)cc1Cl)c1ccccc1	69*	-2	0	2	2
COc1ccc(-c2ccc3c(N)c(C(=O)c4cccc(OC)c4)sc3n2)cc1	77*	-5	0	0	2
O=[N+]([O-])c1ccc(CNCc2cc(Cl)ccc2O)cc1	7	4	2	-3	2
COc1cccc2sc3cc(NCc4ccc5c(c4)OCO5)ccc3c(=O)c12	76*	-12	0	-5	7
O=C(Nc1ccc(Cl)cc1)C1C2CCC3C(CCC21)C3(Cl)Cl (stereo not given)	.	4	8	-2	0
COc1cc(NC(=O)c2cc3ccccc3cc2O)c(OC)cc1Cl	52*	19	5	21*	-4
SMILES	AHR activator	MC4R antag cAMP	MC4R barr agon	HTR2A ag	FXN GAA850 act
CC(=O)O[C@@H]1C[C@@]2(C)[C@@H](CC[C@H]2[C@@H](C)/C=C\CC(C)C)C2=C[C@@H](O)[C@@]3(O)C[C@@H](O)[C@H](O)C[C@]3(CO)[C@]21O	.	12	-1	1	1
CCOc1ccc(CCN2C(=O)C(=O)N([C@@H](Cc3ccccc3)CN3CCC[C@H]3CN3C(=O)C(=O)NC[C@@H]3Cc3ccccc3)C[C@@H]2Cc2ccccc2)cc1	.	.	.	1	.
Cc1ccc(N=C2NC(=O)S/C2=C\c2ccco2)cc1	11	2	1	-6	2
COc1ccc(NC(=O)C2CCCCN2S(=O)(=O)c2ccccc2)cc1S(=O)(=O)N1CCOCC1 (stereo not given)	.	4	-2	-4	-1
C[C@@H]1O[C@H](CCc2cccc(Cl)c2)CC2=C1C(=O)OC(C)(C)O2	.	.	.	-7	.
CCc1ccc(CCC(=O)Nc2sc3c(c2C#N)CCCC3)o1	3	-14	-3	-2	3
CN(C)c1ccc(N=C/C=C2\N(C)c3ccccc3C2(C)C)cc1	150*	-10	2	-6	-5
Cc1ccc2[nH]c(CNC(=O)c3ccc(F)cc3)cc2c1	65*	12	-1	0	2
Cc1ccc(NC(=O)NCc2nc3ccccc3n2C)cc1	5	1	-1	-6	1
COc1ccc(Nc2nc(N)nc(C(F)(F)F)n2)c(OC)c1	76*	0	-2	-1	1
CN(CC(=O)Nc1cccc(F)c1)C(=O)CCN1C(=O)C2CC=CCC2C1=O (stereo not given)	1	0	1	-1	0
O=C(CSc1nc2cc(Cl)ccc2o1)Nc1ccc(N2CCOCC2)cc1	0	-3	19*	3	-2
Cn1cccc1C(NC(=O)c1ccccc1)C(Cl)(Cl)Cl (stereo not given)	5	6	1	5	0
Cc1ccc(C(=O)NNC(=O)c2ccncc2)cc1[N+](=O)[O-]	1	3	-1	-2	0
N#Cc1cn(-c2cccc(C(F)(F)F)c2)c(=O)[nH]c1=O	8	-1	0	0	1
CCn1c(-c2ccc(N(C)C)cc2)nc2ccccc21	54*	0	-3	4	6
CNc1cc([N+](=O)[O-])ccc1N/C=C/C(=O)c1cccs1	74*	-11	-3	-1	2
CC(=O)N1CCN(Cc2cc(=O)oc3ccc4ccccc4c23)CC1	.	.	.	5	.
CCC(Sc1nc2n[nH]c(C)c2c(=N)n1-c1cccc(Cl)c1)C(=O)NCCOC (stereo not given)	63*	6	-2	-2	-3
Cc1ccccc1-n1c(SCC(=O)NCC2CCCO2)nc2c([nH]c3ccccc32)c1=O (stereo not given)	14	7	-10	-22	-8
CCN(c1ccccc1)S(=O)(=O)c1ccc(C(=O)Nc2ccncc2)cc1	8	4	2	10	-1
NC(CCc1ccccc1)c1csc(NC(=O)NCC2CCCCC2)n1 (stereo not given)	.	3	8.7*	-10	1
O=C1c2ccccc2C(c2nnnn2Cc2ccccc2)N1C1CC1 (stereo not given)	.	.	.	4	.
Cc1ccc(C(=O)CC(Nc2ccc(F)cc2)c2ccccc2)cc1 (stereo not given)	-3	2	8.9*	-2	3
Cc1ccc(C(=O)NNC2=Nc3cccc4cccc2c34)cc1	79*	2	-1	-4	-1
O=C(C[n+]1cccc2ccccc21)c1ccc(Br)cc1	65*	0	-1	-1	1
